Measured values pooled from the literature.
Protocols differ between the studies behind these lines.
ACSL4: Long-chain-fatty-acid--CoA ligase 4 (ACSL4, Homo sapiens, UniProt O60488)
PTGER4: Prostaglandin E2 receptor EP4 subtype (PTGER4, Homo sapiens, UniProt P35408)
RIOK3: Serine/threonine-protein kinase RIO3 (RIOK3, Homo sapiens, UniProt O14730)

Compound	target	assay	conditions	endpoint	value
C1=C/COCc2cc(ccc2OCCN2CCCC2)Nc2nccc(n2)-c2cccc(c2)COC/1	Death-associated protein kinase 1 (DAPK1, Homo sapiens, UniProt P53355)	binding	0.1 µM	remaining binding	64%
C[C@]1(O)CCCN(c2nc(Nc3ccc(S(=O)(=O)N[C@H]4CC[C@H](CN5CCN(c6ccc(C7CCC(=O)NC7=O)cc6F)CC5)CC4)cc3F)ncc2C(F)(F)F)C1 (stereo partly drawn)	Cyclin-dependent kinase 7 (CDK7, Homo sapiens, UniProt P50613)	binding, competition with immobilised ligand	1 µM	remaining binding	85%
CCCCC(=O)Nc1ccc(-c2ccc3ncn(CCC)c(=O)c3c2)cn1	Dual specificity protein kinase TTK (TTK, Homo sapiens, UniProt P33981)	binding, competition with immobilised ligand	0.5 µM	remaining binding	64%
COC(=O)/C=C/c1ccc(OCCN(C)C(=O)c2ccccc2)cc1	ACSL4	thermal stability, DSF	5 µM	ΔTm	5.3 °C
NC/C(=C\F)COc1cccc(Cn2c(=S)[nH]c(=O)c3[nH]cnc32)c1	PTGER4	ligand displacement, radioligand	10 µM	inhibition	< 50%
CCN1/C(=C/C(C)=O)Sc2ccc(F)cc21	PTGER4	ligand displacement, radioligand	10 µM	inhibition	4.39%
COc1ccc(CC2SC(=O)NC2=O)cc1 (stereo not drawn)	ACSL4	enzyme activity, inhibitor	10 µM	inhibition	13%
Cc1cc(F)cc2c(CCC(=O)N[C@@H]3C(=O)NC[C@H]3O)c(-c3ccc(F)cc3)[nH]c12	3',5'-cyclic-AMP phosphodiesterase 4D (PDE4D, Homo sapiens, UniProt Q08499)	enzyme activity, inhibitor	10 µM	inhibition	17%
CNS(=O)(=O)c1ccc(Nc2ncc(C(F)(F)F)c(N3CCC[C@](C)(O)C3)n2)c(C)c1	RIOK3	binding, competition with immobilised ligand	1 µM	remaining binding	99%
C#Cc1cc(-c2cc(Nc3nc(N[C@@H](C)c4ccc(F)cn4)ncc3Cl)n[nH]2)ccc1C=O	Serine/threonine-protein kinase 33 (STK33, Homo sapiens, UniProt Q9BYT3)	enzyme activity, inhibitor	0.2 µM	inhibition	7.93%
Cc1cc(S(=O)(=O)N[C@H]2CC[C@H](CN3CCN(c4ccc(C5CCC(=O)NC5=O)cc4F)CC3)CC2)ccc1Nc1ncc(C(F)(F)F)c(N2CCC[C@](C)(O)C2)n1 (stereo partly drawn)	RIOK3	binding, competition with immobilised ligand	1 µM	remaining binding	58%
CN1CCc2c(c3ccccc3n2Cc2ccc(C(=O)NO)cc2)C1	Protein deacetylase HDAC6 (HDAC6, Homo sapiens, UniProt Q9UBN7)	enzyme activity, inhibitor, fluorescence	0.5 µM	inhibition	94.8%
